Test results from ChEMBL document CHEMBL3352255, “Tailor-made fluorescent trilobolide to study its biological relevance” (J Med Chem, 2014).
Calls of active or inactive are those of the source. The calls are words filed in the database; no cut-off is given here.

How the values were obtained:
[1] = Cytotoxicity against rat peritoneal cells assessed as reduction in cell viability at 40 uM after 24 hrs by WST-1 assay; type: cell-based
[2] = Cytotoxicity against human PC3 cells after 48 hrs by WST-1 assay; type: functional, cell-based; conditions: PC-3, 48 h
Summary of the method: (§1)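 Dark cytotoxicity (no light exposure) by WST-1 tetrazolium-to-formazan conversion reflecting metabolic activity; compounds tested at concentrations up to 50 μM for 24, 48 or 72 h; IC50 taken as concentration giving 50% inhibition of cell viability.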

HT-29 [3] = assay: Cytotoxicity against human HT-29 cells after 72 hrs by WST-1 assay; type: functional, cell-based; conditions: HT-29, 72 h; summary of the method: as §1
HT-29 [4] = assay: Cytotoxicity against human HT-29 cells after 24 hrs by WST-1 assay; type: functional, cell-based; conditions: HT-29, 24 h; summary of the method: as §1
C2C12 [5] = assay: Cytotoxicity against mouse C2C12 cells after 24 hrs by WST-1 assay; type: functional, cell-based; conditions: C2C12, 24 h; summary of the method: as §1
U2OS [6] = assay: Cytotoxicity against human U2OS cells after 72 hrs by WST-1 assay; type: functional, cell-based; summary of the method: as §1
[7] = Cytotoxicity against human MIAPaCa2 cells after 72 hrs by WST-1 assay; type: functional, cell-based; conditions: MIA PaCa-2, 72 h; summary of the method: as §1
A549 = assay: Cellular uptake in human A549 cells at 5 uM after 24 hrs by fluorescence microscopy; type: ADME, cell-based; conditions: a549, 24 h
Summary of the method: (§2)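 Live-cell fluorescence microscopy of Bodipy-labelled conjugates (green emission), 5 μM, uptake followed at 10, 20, 40 min and 1, 3, 5, 24 h. Cells stained with Bodipy dye alone served as control for dye-driven localization.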

C2C12 [8] = assay: Cellular uptake in mouse C2C12 cells at 5 uM after 24 hrs by fluorescence microscopy; type: ADME, cell-based; conditions: c2c12, 24 h; summary of the method: as §2
C2C12 [9] = assay: Cytotoxicity against mouse C2C12 cells after 72 hrs by WST-1 assay; type: functional, cell-based; conditions: C2C12, 72 h; summary of the method: as §1
[10] = Cytotoxicity against human PC3 cells after 24 hrs by WST-1 assay; type: functional, cell-based; conditions: PC-3, 24 h; summary of the method: as §1
HT-29 [11] = assay: Cytotoxicity against human HT-29 cells after 48 hrs by WST-1 assay; type: functional, cell-based; conditions: HT-29, 48 h; summary of the method: as §1
LNCaP [12] = assay: Cellular uptake in human LNCAP cells at 5 uM after 24 hrs by fluorescence microscopy; type: ADME, cell-based; summary of the method: as §2
U2OS [13] = assay: Cytotoxicity against human U2OS cells after 48 hrs by WST-1 assay; type: functional, cell-based; summary of the method: as §1
HeLa = assay: Cellular uptake in human HeLa cells at 5 uM after 24 hrs by fluorescence microscopy; type: ADME, cell-based; summary of the method: as §2
LNCaP [14] = assay: Cytotoxicity against human LNCAP cells after 24 hrs by WST-1 assay; type: functional, cell-based; summary of the method: as §1
[15] = Cellular uptake in HEK293T cells at 5 uM after 24 hrs by fluorescence microscopy; type: ADME, cell-based; conditions: human, hek-293t; summary of the method: as §2
MCF7 [16] = assay: Cellular uptake in human MCF7 cells at 5 uM after 24 hrs by fluorescence microscopy; type: ADME, cell-based; conditions: mcf7, 24 h
[17] = Cytotoxicity against human MIAPaCa2 cells after 48 hrs by WST-1 assay; type: functional, cell-based; conditions: MIA PaCa-2, 48 h; summary of the method: as §1
U2OS [18] = assay: Cellular uptake in human U2OS cells at 5 uM after 24 hrs by fluorescence microscopy; type: ADME, cell-based; summary of the method: as §2
LNCaP [19] = assay: Cytotoxicity against human LNCAP cells after 48 hrs by WST-1 assay; type: functional, cell-based; summary of the method: as §1
[20] = Cellular uptake in human MIAPaCa2 cells at 5 uM after 24 hrs by fluorescence microscopy; type: ADME, cell-based; conditions: mia paca-2, 24 h; summary of the method: as §2
U2OS [21] = assay: Cytotoxicity against human U2OS cells after 24 hrs by WST-1 assay; type: functional, cell-based; summary of the method: as §1
[22] = Cellular uptake in human PC3 cells at 5 uM after 24 hrs by fluorescence microscopy; type: ADME, cell-based; conditions: pc-3, 24 h; summary of the method: as §2
C2C12 [23] = assay: Cytotoxicity against mouse C2C12 cells after 48 hrs by WST-1 assay; type: functional, cell-based; conditions: C2C12, 48 h; summary of the method: as §1
MCF7 [24] = assay: Cytotoxicity against human MCF7 cells after 24 hrs by WST-1 assay; type: functional, cell-based; conditions: MCF7, 24 h; summary of the method: as §1
MCF7 [25] = assay: Cytotoxicity against human MCF7 cells after 48 hrs by WST-1 assay; type: functional, cell-based; conditions: MCF7, 48 h; summary of the method: as §1
Rattus norvegicus [26] = species: Rattus norvegicus; assay: Induction of LPS-induced NO production in rat peritoneal cells after 24 hrs using DAR-2 probe by fluorescence assay; type: functional, cell-based
[27] = Cytotoxicity against human PC3 cells after 72 hrs by WST-1 assay; type: functional, cell-based; conditions: PC-3, 72 h; summary of the method: as §1
[28] = Cytotoxicity against human MIAPaCa2 cells after 24 hrs by WST-1 assay; type: functional, cell-based; conditions: MIA PaCa-2, 24 h; summary of the method: as §1
LNCaP [29] = assay: Cytotoxicity against human LNCAP cells after 72 hrs by WST-1 assay; type: functional, cell-based; summary of the method: as §1
MCF7 [30] = assay: Cytotoxicity against human MCF7 cells after 72 hrs by WST-1 assay; type: functional, cell-based; conditions: MCF7, 72 h; summary of the method: as §1
[31] = Cytotoxicity against rat peritoneal cells assessed as reduction in cell viability at 40 uM after 24 hrs by WST-1 assay
Rattus norvegicus [32] = species: Rattus norvegicus; assay: Induction of TNFalpha production in rat peritoneal cells at 0.01 to 40 uM after 24 hrs by ELISA; type: functional, cell-based
[33] = Cellular uptake in Endoplasmic reticulum of human HeLa cells at 1 uM after 1 hr by fluorescence microscopy; type: ADME, cell-based
Summary of the method: (§3)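 Live-cell fluorescence microscopy of cells exposed to Bodipy-labelled conjugates at 1 μM for 1 h. ER was co-stained with ER-Tracker Blue-White DPX (100 nM, 20 min) to check colocalisation. A Bodipy dye-only stain served as control.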

LNCaP [34] = assay: Induction of LPS-induced NO production in human LNCAP cells at 40 uM after 24 hrs using DAR-2 probe by fluorescence assay; type: functional, cell-based
Summary of the method: (§4)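 NO in living cells (PC-3, LNCaP, MCF-7, U-2 OS) was imaged by fluorescence microscopy with the NO-specific red-emitting probe DAR-2 after compound stimulation.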

[35] = Cytotoxicity against rat peritoneal cells assessed as reduction in cell viability at 10 uM after 24 hrs by WST-1 assay; type: cell-based
[36] = Cellular uptake in Endoplasmic reticulum of human U2OS cells at 1 uM after 1 hr by fluorescence microscopy; type: ADME, cell-based; summary of the method: as §3
MCF7 [37] = assay: Induction of LPS-induced NO production in human MCF7 cells at 40 uM after 24 hrs using DAR-2 probe by fluorescence assay; type: functional, cell-based; summary of the method: as §4
[38] = Cellular uptake in Endoplasmic reticulum of human PC3 cells at 1 uM after 1 hr by fluorescence microscopy; type: ADME, cell-based; conditions: pc-3, 1 h; summary of the method: as §3
PC-3 = assay: Induction of LPS-induced NO production in human PC3 cells at 40 uM after 24 hrs using DAR-2 probe by fluorescence assay; type: functional, cell-based; summary of the method: as §4
[39] = Cellular uptake in Endoplasmic reticulum of human LNCAP cells at 1 uM after 1 hr by fluorescence microscopy; type: ADME, cell-based; summary of the method: as §3
U2OS [40] = assay: Induction of LPS-induced NO production in human U2OS cells at 40 uM after 24 hrs using DAR-2 probe by fluorescence assay; type: functional, cell-based; summary of the method: as §4

SMILES	IC50 [2]	IC50 (HT-29 [3])	IC50 (HT-29 [4])	IC50 (C2C12 [5])	IC50 (U2OS [6])	IC50 [7]	IC50 (C2C12 [9])	IC50 [10]	IC50 (HT-29 [11])	IC50 (U2OS [13])	IC50 (LNCaP [14])	IC50 [17]	IC50 (LNCaP [19])	IC50 (U2OS [21])	IC50 (C2C12 [23])	IC50 (MCF7 [24])	IC50 (MCF7 [25])	IC50 [27]	IC50 [28]	IC50 (LNCaP [29])	further results
C/C=C(/C)C(=O)O[C@@H]1C[C@H]2C(=C1C)[C@@H]1OC(=O)[C@@](C)(O)[C@@]1(O)[C@@H](OC(=O)CCOCCOCCOCCOCCOCCOCCOCCOCCOCCOCCn1cc(COc3ccc(C4=C5C=CC=[N+]5[B-](F)(F)n5cccc54)cc3)nn1)C[C@]2(C)OC(C)=O	> 50 µM	> 50 µM	> 50 µM	> 50 µM	> 50 µM	41.1 µM	> 50 µM	> 50 µM	> 50 µM	> 50 µM	> 50 µM	50 µM	> 50 µM	> 50 µM	> 50 µM	> 50 µM	48 µM	> 50 µM	> 50 µM	> 50 µM	Activity [1]: Non-toxic; Drug uptake (A549): Not Active; Drug uptake (C2C12 [8]): Not Active; Drug uptake (LNCaP [12]): Not Active; Drug uptake (HeLa): Not Active; Drug uptake [15]: Not Active; Drug uptake (MCF7 [16]): Not Active; Drug uptake (U2OS [18]): Not Active; Drug uptake [20]: Not Active; Drug uptake [22]: Not Active; Activity (Rattus norvegicus [26]): Dose-dependent effect; IC50 (MCF7 [30]): 47.3 µM; Activity [31]: Non-toxic
C/C=C(/C)C(=O)O[C@@H]1C[C@H]2C(=C1C)[C@@H]1OC(=O)[C@@](C)(O)[C@@]1(O)[C@@H](OC(=O)Cn1cc(COc3ccc(C4=C5C=CC=[N+]5[B-](F)(F)n5cccc54)cc3)nn1)C[C@]2(C)OC(C)=O	2.9 µM	> 50 µM	> 50 µM	> 50 µM	> 50 µM	> 50 µM	> 50 µM	2.2 µM	> 50 µM	> 50 µM	> 50 µM	> 50 µM	3.5 µM	> 50 µM	> 50 µM	> 50 µM	> 50 µM	3.2 µM	> 50 µM	> 50 µM	Activity [1]: Non-toxic; Drug uptake (A549): Not Active; Drug uptake (C2C12 [8]): Not Active; Drug uptake (LNCaP [12]): Not Active; Drug uptake (HeLa): Not Active; Drug uptake [15]: Not Active; Drug uptake (MCF7 [16]): Not Active; Drug uptake (U2OS [18]): Not Active; Drug uptake [20]: Not Active; Drug uptake [22]: Not Active; Activity (Rattus norvegicus [26]): Dose-dependent effect; IC50 (MCF7 [30]): > 50 µM; Activity [31]: Non-toxic
F[B-]1(F)n2cccc2C=C2C=CC=[N+]21	3.1 µM	> 50 µM	> 50 µM	> 50 µM	> 50 µM	> 50 µM	> 50 µM	1.5 µM	> 50 µM	> 50 µM	> 50 µM	> 50 µM	> 50 µM	> 50 µM	> 50 µM	> 50 µM	> 50 µM	5.6 µM	> 50 µM	> 50 µM	Activity (Rattus norvegicus [26]): inactive; IC50 (MCF7 [30]): > 50 µM; Activity (Rattus norvegicus [32]): inactive
C/C=C(/C)C(=O)O[C@@H]1C[C@H]2C(=C1C)[C@@H]1OC(=O)[C@@](C)(O)[C@@]1(O)[C@@H](OC(=O)CCOCCOCCOCCOCCn1cc(COCCOCCOCCOCCNC(=O)CCOCCOCCOCCOCCn3cc(COc4ccc(C5=C6C=CC=[N+]6[B-](F)(F)n6cccc65)cc4)nn3)nn1)C[C@]2(C)OC(C)=O	> 50 µM	> 50 µM	> 50 µM	> 50 µM	> 50 µM	> 50 µM	> 50 µM	> 50 µM	> 50 µM	> 50 µM	> 50 µM	> 50 µM	> 50 µM	> 50 µM	> 50 µM	> 50 µM	> 50 µM	> 50 µM	> 50 µM	> 50 µM	Activity [1]: Non-toxic; Drug uptake (A549): Not Active; Drug uptake (C2C12 [8]): Not Active; Drug uptake (LNCaP [12]): Not Active; Drug uptake (HeLa): Not Active; Drug uptake [15]: Not Active; Drug uptake (MCF7 [16]): Not Active; Drug uptake (U2OS [18]): Not Active; Drug uptake [20]: Not Active; Drug uptake [22]: Not Active; Activity (Rattus norvegicus [26]): Dose-dependent effect; IC50 (MCF7 [30]): > 50 µM; Activity [31]: Non-toxic
C/C=C(/C)C(=O)O[C@@H]1C[C@H]2C(=C1C)[C@@H]1OC(=O)[C@@](C)(O)[C@@]1(O)[C@@H](OC(=O)[C@@H](C)CC)C[C@]2(C)OC(C)=O	1.3 µM	9.5 µM	41.4 µM	4 µM	0.7 µM	1.5 µM	0.3 µM	9.6 µM	9.8 µM	0.2 µM	3.4 µM	6 µM	0.5 µM	12.5 µM	1 µM	0.2 µM	2.5 µM	0.5 µM	17.4 µM	0.4 µM	Drug uptake [33]: Active; Activity (LNCaP [34]): Active; Activity [35]: 65%; Drug uptake [36]: Active; Activity (MCF7 [37]): Active; Drug uptake [38]: Active; Activity (PC-3): Active; Drug uptake [39]: Active; Activity (U2OS [40]): Active; IC50 (MCF7 [30]): 2.1 µM
